PREPL inh: human PREPL enzyme inhibition; 0.68% of 320,000 active; recombinant PREPL, fluorescence polarization activity-based probe; inhibition, % at 5.96 µM; Q4J6C6; in the data active = inhibition above about 43%
RBBP9 inhibitor: blocks human serine hydrolase RBBP9; O75884; recombinant RBBP9, FP-Rh probe fluorescence polarization; inhibition, % at 7.94 µM; 0.2% of 220,000 active; AID 1515;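 active = inhibition above the campaign mean of all tested compounds plus 3 SD, cut at about 14% in these data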
Target sequence (O75884 whole entry, looked up): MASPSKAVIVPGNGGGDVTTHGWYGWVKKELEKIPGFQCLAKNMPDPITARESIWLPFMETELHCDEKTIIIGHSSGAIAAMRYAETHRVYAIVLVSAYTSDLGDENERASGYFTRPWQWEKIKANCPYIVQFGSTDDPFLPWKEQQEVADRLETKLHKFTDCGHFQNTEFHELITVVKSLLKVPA
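System: RBBP9 protein | Quantity: 2.5 µM RBBP9 dispensing solution, before mixing | Reagent: FP-Rh probe, 375 nM dispensing solution | Timing: Enzyme-compound preincubation 30 min, then probe labeling 45 min, 25 °C | Measured by: Fluorescence polarization | Read-out: % inhibition | Replication: One well per compound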
UBC13 inh: inhibitors of human UBC13 polyubiquitin chain formation. 0.47% of 330,000 active. P61088. TR-FRET. inhibition, % at 20 µM; in the data active = inhibition above about 45%, passing the limit was not always enough; inconclusive = no clear call, values can overlap the other calls
Target sequence (P61088 whole entry, looked up): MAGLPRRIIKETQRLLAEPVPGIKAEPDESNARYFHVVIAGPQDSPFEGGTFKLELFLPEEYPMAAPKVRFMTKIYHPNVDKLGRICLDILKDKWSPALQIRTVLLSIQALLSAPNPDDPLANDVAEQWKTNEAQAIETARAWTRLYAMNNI
SUMO HTRF inh: blocks human SUMOylation mediated by UBC9; HTRF SUMOylation assay, SAE1/SAE2 + UBC9, in vitro; 0.36% of 290,000 active; inhibition, % at 35 µM; AID 2006; in the data active = inhibition above about 50%, passing the limit was not always enough; inconclusive = no clear call, values can overlap the other calls
Target sequence (P63279 whole entry, looked up): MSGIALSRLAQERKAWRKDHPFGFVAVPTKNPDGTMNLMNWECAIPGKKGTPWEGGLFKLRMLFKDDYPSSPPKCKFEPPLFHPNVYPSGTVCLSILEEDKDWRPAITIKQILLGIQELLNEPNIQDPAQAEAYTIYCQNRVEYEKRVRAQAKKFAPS
Rin1-Abl PPI inh: inhibitors of human Rin1-Abl protein interaction | TR-FRET Rin1/Abl binding, biochemical | AID 588664 | inhibition, % at 7.35 µM | 0.4% of 360,000 active; in the data active = inhibition above about 5%, passing the limit was not always enough
ALR H2O2 inh: human ALR oxidase inhibition via reduced H2O2; P55789; purified ALR, DTT oxidation, H2O2 HRP-luminol luminescence; inhibition, % (test concentration not listed); 3.8% of 290,000 active; AID 485317;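 active = mean replicate inhibition above about 79%, with every replicate also reaching it, limit read from the data; inconclusive = only one of the two criteria met; inactive = mean below limit and not every replicate reaching it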
Target sequence (P55789 whole entry, looked up): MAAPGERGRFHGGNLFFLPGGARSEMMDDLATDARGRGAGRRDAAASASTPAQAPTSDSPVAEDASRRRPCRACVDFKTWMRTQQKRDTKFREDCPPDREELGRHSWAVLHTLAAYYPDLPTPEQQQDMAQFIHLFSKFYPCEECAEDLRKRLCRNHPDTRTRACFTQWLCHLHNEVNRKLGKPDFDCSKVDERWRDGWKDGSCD
Of the large screens only hits and unclear results are named; the others gave an inactive call. In the library only some 4.3% were active in any assay of this set; here they are far more common.

Cc1cc(NC(=S)Nc2ccc(C)c(Cl)c2)n[nH]1	ALR H2O2 inh 97
CC(C)(c1ccc(O)cc1)c1ccc(O)cc1	ALR H2O2 inh 91 (no result: RBBP9 inhibitor)
C#CCOCCOCCOCCNc1nc(N2CCOCC2)nc(N2CCN(C(=O)[C@H](Cc3cc4ccccc4[nH]3)n3cc([C@@H](N)Cc4ccc(O)cc4)nn3)CC2)n1	none
Cc1cccc(-c2c3c(=O)n(C)c(=O)n(C)c3cn2-c2ccc(O)cc2)c1	ALR H2O2 inh 95 (no result: SUMO HTRF inh)
O=C(NC1=NCCS1)c1ccc(C(F)(F)F)cc1	none (no result: RBBP9 inhibitor)
O=C(CSc1nc2ccccc2[nH]1)N1CCN(c2ccccc2)CC1	ALR H2O2 inh 99
CC(C)n1cc(C(=O)N2CCCC(N3CCN(c4cccc(Cl)c4)CC3)C2)cn1 (stereo unspecified)	ALR H2O2 inh 89.2 (no result: PREPL inh, RBBP9 inhibitor)
O=C(NC1CCCC1)c1sc(=S)n2c1[nH]c(=O)c1ccccc12	none
COc1ccc(N/C=C/C(=O)c2ccccc2)cc1	none (no result: RBBP9 inhibitor)
COc1ccc([N+](=O)[O-])cc1NC(=O)CSc1ccc2ccccc2c1	ALR H2O2 inh 99
COc1cccc(CN(C)C(=O)CSCC(=O)Nc2cccc(C)c2)c1OC	ALR H2O2 inh 92 (no result: RBBP9 inhibitor, SUMO HTRF inh)
COc1cc(C(=O)N(Cc2ccccc2)c2cccc(C)c2)ccc1OCC(=O)N1CCOCC1	none (no result: PREPL inh, RBBP9 inhibitor, UBC13 inh, SUMO HTRF inh, ALR H2O2 inh)
COc1ccc(C(=O)CN2C(=O)c3ccccc3C2=O)cc1	none
O=C(CSC1=NCCN1)C1COc2ccccc2O1 (stereo unspecified)	ALR H2O2 inh 93
CC(=O)Nc1ccc(S(=O)(=O)N(C)CC(=O)OCC(=O)N2CCCCCC2)cc1	none (no result: RBBP9 inhibitor)
NC(=O)c1sc2nc(-c3cccnc3)ccc2c1N	none
Cc1cc(O)ccc1Nc1nc(-c2cccs2)cs1	ALR H2O2 inh 88
CCc1ccc(NC(=O)CN2C(=O)C(=O)N(Cc3ccccc3)C2=O)cc1	none (no result: Rin1-Abl PPI inh)
O=C(CCCN1C(=O)NC2(CCCC2)C1=O)Nc1ccc(Cl)c(S(=O)(=O)N2CCOCC2)c1	none (no result: PREPL inh, RBBP9 inhibitor, SUMO HTRF inh, ALR H2O2 inh)
O=C(CSC1=NCCS1)c1ccc(Cl)cc1	ALR H2O2 inh 98
Cc1c(S(=O)(=O)NC2CCCCCC2)c(=O)n(C)c(=O)n1C	none (no result: RBBP9 inhibitor, SUMO HTRF inh)
O=C(COC(=O)c1ccc(O)cc1)Nc1cccc(S(=O)(=O)NC2=NCCCCC2)c1	none
CC(=O)Nc1sc(NC(=O)c2ccccc2)nc1-c1cccs1	ALR H2O2 inh 98.0
COC(=O)c1cc2c(-c3ccccc3)c(C)c3ccccn3c-2c1C(=O)OC	none (no result: ALR H2O2 inh)
CCOC(=O)c1c(-c2ccc(C)cc2)csc1NC(=O)CCN1CCOCC1	ALR H2O2 inh 92 (no result: UBC13 inh)
COc1cc(C(C)=O)ccc1OCC(O)CN1CCN(c2c(C)cccc2C)CC1 (stereo unspecified)	none (no result: RBBP9 inhibitor)
COCCCNC(=O)CCc1nnc(Cc2ccc(-c3ccccc3)cc2)o1	none (no result: ALR H2O2 inh)
CC(C)OC(=O)c1sc2nc(-c3ccccc3)ccc2c1N	none
CN(C)c1ccc(/C=C2\SC(=O)N(CCc3nnc(N)s3)C2=O)cc1	ALR H2O2 inh 97
CCN1CCN(C(=O)C2CCN(S(=O)(=O)c3cccc4cccnc34)CC2)CC1	ALR H2O2 inh 97.8 (no result: RBBP9 inhibitor)
Cc1ccc(C(=O)NC(=S)NCc2ccco2)cc1	none
CN(C)c1ccc(/C=N/NC(=O)c2ccnn2C)cc1	ALR H2O2 inh 99
CCCCN(C(=O)c1c(CC)noc1C)c1c(N)n(CCCC)c(=O)[nH]c1=O	none (no result: RBBP9 inhibitor, SUMO HTRF inh)
Brc1ccc(C=Nc2ccc3c(c2)OCCOCCOCCO3)s1	ALR H2O2 inh 89
Nc1ccc(SCC(=O)Nc2cccc([N+](=O)[O-])c2)cc1	ALR H2O2 inh 99
Cc1cccc(OCC(O)Cn2c(N3CCCCC3)nc3c2c(=O)n(C)c(=O)n3C)c1 (stereo unspecified)	none (no result: RBBP9 inhibitor)
Cn1ccnc1SCC(=O)Nc1cc(S(=O)(=O)N2CCOCC2)ccc1Cl	ALR H2O2 inh 98
COc1ccc([C@H]2C(C(=O)O)=C[C@@H](C(C)(C)C)N2S(=O)(=O)c2ccc(C)cc2)cc1OC	none (no result: RBBP9 inhibitor, SUMO HTRF inh, ALR H2O2 inh)
Cc1ccc(S(=O)(=O)C2C(=O)N(C)C3(C)CC2c2ccccc2O3)cc1 (stereo unspecified)	none
c1ccc2c(c1)CCCN2Cc1nnnn1CC1CCCO1 (stereo unspecified)	none
C=CCn1c(C)cc(C(=O)COC(=O)c2ccc3c(c2)NC(=O)CS3)c1C	ALR H2O2 inh 98
CCCCCN(C(=O)CCC(=O)OCC(=O)Nc1ccc(C)cc1F)c1c(N)n(CCCC)c(=O)[nH]c1=O	none (no result: RBBP9 inhibitor)
Cc1c(-c2ccc(OCCN3CCOCC3)cc2)c(=O)oc2ccc3ccccc3c12	none (no result: PREPL inh, RBBP9 inhibitor, UBC13 inh, SUMO HTRF inh, ALR H2O2 inh)
COc1ccc(N=c2scc(-c3ccc(S(=O)(=O)N4CCOCC4)cc3)n2CCCO)cc1	none (no result: PREPL inh, UBC13 inh, Rin1-Abl PPI inh, ALR H2O2 inh)
O=C(CSc1ccc(S(=O)(=O)N2CCCCC2)cn1)Nc1ccccc1Br	none (no result: RBBP9 inhibitor, SUMO HTRF inh)
N#Cc1cc(-c2ccccc2)oc1/N=C/c1ccccc1O	ALR H2O2 inh 97
C#CCOCCOCCOCCNc1nc(N2CCN(C(=O)[C@H]([C@@H](C)CC)n3cc([C@@H](N)CC(C)C)nn3)CC2)nc(N2CCN(C(=O)[C@H](CCCCN)n3cc([C@@H](N)CC(C)C)nn3)CC2)n1	UBC13 inh 55 (no result: Rin1-Abl PPI inh)
CCN(CCNC(=O)Cn1cc2c(n1)CCCC2)c1ccccc1	ALR H2O2 inh 99
CCC(C)N(C(=O)CSc1ccc(NC(C)=O)cc1)C1CCS(=O)(=O)C1 (stereo unspecified)	ALR H2O2 inh 88.4
COc1ccc(/C=C\C(=O)c2c(O)ccc3c(C)cc(=O)oc23)cc1	ALR H2O2 inh 97
Cc1[nH]c(C)c(S(=O)(=O)NCc2ccc(N(C)C)cc2)c1C(=O)N1CCCC1	ALR H2O2 inh 98 (no result: RBBP9 inhibitor)
C=CCN(CC=C)Cc1cc(=O)oc2cc(C)cc(C)c12	none (no result: PREPL inh, RBBP9 inhibitor, UBC13 inh, SUMO HTRF inh, ALR H2O2 inh)
Cn1c(-c2ccc(Cl)cc2)cnc1NCc1cc2c(cc1[N+](=O)[O-])OCO2	none
O=C(Nc1ncccn1)c1ccc(C(F)(F)F)cc1	ALR H2O2 inh 97
CC(C)c1c(O)nc(SCC(=O)N2CCOCC2)[nH]c1=O	ALR H2O2 inh 96
O=c1c2ccccc2nc(/C=C/c2cccnc2)n1CCc1ccccc1	none
CSc1nnc(SCC(=O)NC(=O)c2ccccc2)s1	none (no result: RBBP9 inhibitor, SUMO HTRF inh, ALR H2O2 inh)
c1ccc(CCn2nnnc2CN2CCCc3ccccc32)cc1	ALR H2O2 inh 88.8
COC(=O)N/N=C/c1sc(N2CCCCC2)nc1-c1cccs1	ALR H2O2 inh 98.4
Cc1c(C(=O)N2CCc3ccccc3C2)sc2nc(-c3ccccc3)cn12	none
Cc1oc(C(=O)Nc2ccc(C(=O)O)cc2)cc1COc1ccccc1	ALR H2O2 inh 97
COc1ccc(Nc2cc(C(=O)NCCCOC(C)C)c3ccccc3n2)c(OC)c1	none (no result: RBBP9 inhibitor)
CC12CCC(=O)N1C(C(=O)Nc1cc(Cl)ccc1N1CCCC1)CS2 (stereo unspecified)	ALR H2O2 inh 86.2 (no result: RBBP9 inhibitor, SUMO HTRF inh)
CCOC(=O)C1CCCN(CCC(=O)Nc2cc(OC)ccc2OC)C1 (stereo unspecified)	none (no result: RBBP9 inhibitor, ALR H2O2 inh)
